Laboratory results: ChEMBL document CHEMBL3045489, “Synthesis, fungicidal activity, and QSAR of a series of 2-dichlorophenyl-3-triazolylpropyl ethers” (J Agric Food Chem, 2000)
≈ marks a conversion by molar mass, not a printed value. Calls of active or inactive are those of the source. The rule behind the calls is not given here.

Assays:
[1] = system: Podosphaera fuliginea; test: Fungicidal activity against Podosphaera fuliginea inoculated in […] placed in growth room after 24 hr incubation assessed as disease cure after 24 hr of inoculation; format: functional
[2] = system: Fusarium graminearum; test: Antifungal activity against Fusarium graminearum assessed as inhibition of radial growth on potato dextrose; format: functional, organism-based
Procedure, shortened: (§1)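 Radial growth inhibition on potato dextrose or Czapek agar across 100-0.1 mg L-1. ED50 calculated for each compound.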

[3] = system: Uromyces appendiculatus; test: Fungicidal activity against Uromyces appendiculatus inoculated in Phaseolus vulgaris placed in growth room after 24 hr incubation assessed as direct protection after 6 to 10 days; format: functional
Procedure, shortened: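 Bean plants grown at 22 ± 1 °C, 80 ± 10% RH. Compound in acetone/water (1:4 v/v) with Tween 20 (0.4 mg mL-1) was sprayed on leaves until moist at 100 to 0.001 mg L-1. One day later leaves were inoculated with U. appendiculatus uredospores (1 × 10^5 spores mL-1), held 24 h at 22 ± 2 °C and 100% RH, then moved to the growth room. Scored at 6, 8 and 10 days as MIC.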

[4] = system: Ustilago maydis; test: Antifungal activity against Ustilago maydis assessed as inhibition of radial growth on potato dextrose; format: functional, organism-based; conditions: Mycosarcoma maydis
[5] = system: Cercospora beticola; test: Antifungal activity against Cercospora beticola assessed as inhibition of radial growth on potato dextrose; format: functional, organism-based; procedure, shortened: as §1
[6] = system: Bipolaris maydis; test: Antifungal activity against Cochliobolus heterostrophus assessed as inhibition of radial growth on potato dextrose; format: functional, organism-based; procedure, shortened: as §1
[7] = system: Botrytis cinerea; test: Antifungal activity against Botryotinia fuckelianaassessed as inhibition of radial growth on potato dextrose; format: functional, organism-based; procedure, shortened: as §1
[8] = system: Podosphaera fuliginea; test: Fungicidal activity against Podosphaera fuliginea inoculated in […] placed in growth room after 24 hr incubation assessed as direct protection after 6 to 10 days; format: functional
[9] = system: Oculimacula yallundae; test: Antifungal activity against Oculimacula yallundae assessed as inhibition of radial growth on potato dextrose; format: functional, organism-based; procedure, shortened: as §1
[10] = system: Pyrenophora teres; test: Antifungal activity against Pyrenophora teres assessed as inhibition of radial growth on potato dextrose; format: functional, organism-based
[11] = target: T1, Lanosterol 14-alpha demethylase (Mycosarcoma maydis) (UniProt P49602); test: Inhibition of 14alpha-demethylase Ustilago maydis ATCC 14826 assessed as reduction in ergosta-5,7-dien-3-ol
T1 sequence (whole entry): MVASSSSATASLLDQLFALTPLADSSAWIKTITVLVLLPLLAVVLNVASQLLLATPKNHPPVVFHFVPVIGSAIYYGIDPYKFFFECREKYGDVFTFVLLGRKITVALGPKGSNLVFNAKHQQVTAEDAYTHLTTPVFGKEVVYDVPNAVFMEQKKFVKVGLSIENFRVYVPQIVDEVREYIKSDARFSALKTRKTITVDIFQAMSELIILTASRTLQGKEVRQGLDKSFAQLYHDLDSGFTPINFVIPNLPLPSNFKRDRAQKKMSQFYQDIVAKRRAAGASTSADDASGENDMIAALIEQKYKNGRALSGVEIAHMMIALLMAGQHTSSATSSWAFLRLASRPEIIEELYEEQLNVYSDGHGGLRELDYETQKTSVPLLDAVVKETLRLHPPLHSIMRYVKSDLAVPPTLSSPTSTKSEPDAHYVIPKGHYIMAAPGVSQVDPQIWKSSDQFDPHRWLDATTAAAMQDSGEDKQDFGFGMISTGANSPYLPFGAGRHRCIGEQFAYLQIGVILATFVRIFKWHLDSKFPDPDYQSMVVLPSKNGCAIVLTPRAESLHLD
Procedure, shortened: (§2)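 Actively growing broth cultures of U. maydis ATCC 14826 were incubated 18 h with increasing compound concentrations. Sterols were then extracted and analysed, and 14α-demethyl and 14α-methyl sterols quantified.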

[12] = target: T1, Lanosterol 14-alpha demethylase (Mycosarcoma maydis); test: Inhibition of 14alpha-demethylase Ustilago maydis ATCC 14826 assessed as reduction in ergosterol; procedure, shortened: as §2
[13] = target: T2, Lanosterol 14-alpha demethylase (Mycosarcoma maydis, UniProt P49602); test: Inhibition of 14alpha-demethylase Ustilago maydis ATCC 14826 assessed as reduction in 14alpha-methylfecosterol; conditions: read-out: I50 (converted); procedure, shortened: as §2
T2 sequence (P49602 whole entry): T1 sequence (whole entry)

[14] = system: Uromyces appendiculatus; test: Fungicidal activity against Uromyces appendiculatus inoculated in Phaseolus vulgaris placed in growth room after 24 hr incubation assessed as disease cure after 24 hr of inoculation; format: functional
Procedure, shortened: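 Bean rust curative test with the same plants, spray formulation (acetone/water 1:4 with Tween 20), 100 to 0.001 mg L-1 range and U. appendiculatus inoculum (1 × 10^5 spores mL-1). Compound applied 24 h after inoculation. Read-out expressed as MIC.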

C=C(Cn1cncn1)c1ccc(Cl)cc1Cl
MIC [1]: 1 mg/L (≈ 3.94 µM)
EC50 [2]: 2.9 mg/L (≈ 11.4 µM)
MIC [3]: 150 mg/L (≈ 590 µM)
EC50 [4]: 0.8 mg/L (≈ 3.15 µM)
EC50 [5]: 0.6 mg/L (≈ 2.36 µM)
EC50 [6]: 0.4 mg/L (≈ 1.57 µM)
EC50 [7]: 4.5 mg/L (≈ 17.7 µM)
MIC [8]: 8 mg/L (≈ 31.5 µM)
EC50 [9]: 0.45 mg/L (≈ 1.77 µM)
EC50 [10]: 0.9 mg/L (≈ 3.54 µM)

Clc1ccc([C@@H](COCc2ccccc2)Cn2cncn2)c(Cl)c1
EC50 [2]: 13 mg/L (≈ 35.9 µM)
MIC [3]: 50 mg/L (≈ 138 µM)
EC50 [4]: 0.09 mg/L (≈ 0.248 µM)
EC50 [5]: 0.18 mg/L (≈ 0.497 µM)
EC50 [6]: 0.25 mg/L (≈ 0.69 µM)
EC50 [7]: 1.3 mg/L (≈ 3.59 µM)
MIC [8]: 100 mg/L (≈ 276 µM)
EC50 [9]: 0.6 mg/L (≈ 1.66 µM)
EC50 [10]: 0.35 mg/L (≈ 0.966 µM)

Clc1ccc([C@H](COCc2ccccc2)Cn2cncn2)c(Cl)c1
EC50 [2]: 18 mg/L (≈ 49.7 µM)
MIC [3]: 50 mg/L (≈ 138 µM)
EC50 [4]: < 0.1 mg/L
EC50 [5]: 0.16 mg/L (≈ 0.442 µM)
EC50 [6]: 0.25 mg/L (≈ 0.69 µM)
EC50 [7]: 3 mg/L (≈ 8.28 µM)
MIC [8]: 80 mg/L (≈ 221 µM)
EC50 [9]: 0.41 mg/L (≈ 1.13 µM)
EC50 [10]: 0.5 mg/L (≈ 1.38 µM)

C=CCOC[C@@H](Cn1cncn1)c1ccc(Cl)cc1Cl
inhibition [11]: Active
EC50 [2]: 10 mg/L (≈ 32 µM)
inhibition [12]: Active
MIC [3]: 25 mg/L (≈ 80.1 µM)
EC50 [4]: 0.09 mg/L (≈ 0.288 µM)
IC50 [13]: 0.897 µM
EC50 [5]: < 0.1 mg/L
EC50 [6]: 0.18 mg/L (≈ 0.577 µM)
EC50 [7]: 1.5 mg/L (≈ 4.8 µM)
MIC [8]: 90 mg/L (≈ 288 µM)
EC50 [9]: 0.28 mg/L (≈ 0.897 µM)
EC50 [10]: 1.5 mg/L (≈ 4.8 µM)

C=CCOC[C@H](Cn1cncn1)c1ccc(Cl)cc1Cl
inhibition [11]: Active
EC50 [2]: 8.5 mg/L (≈ 27.2 µM)
inhibition [12]: Active
MIC [3]: 100 mg/L (≈ 320 µM)
EC50 [4]: 0.22 mg/L (≈ 0.705 µM)
IC50 [13]: 1.99 µM
EC50 [5]: 0.25 mg/L (≈ 0.801 µM)
EC50 [6]: 0.2 mg/L (≈ 0.641 µM)
EC50 [7]: 3 mg/L (≈ 9.61 µM)
MIC [8]: 100 mg/L (≈ 320 µM)
EC50 [9]: 0.4 mg/L (≈ 1.28 µM)
EC50 [10]: 0.8 mg/L (≈ 2.56 µM)

C#CCOCC(Cn1cncn1)c1ccc(Cl)cc1Cl (stereo unspecified)
EC50 [2]: 25 mg/L (≈ 80.6 µM)
MIC [3]: > 100 mg/L
EC50 [4]: 0.5 mg/L (≈ 1.61 µM)
EC50 [5]: 0.3 mg/L (≈ 0.967 µM)
EC50 [7]: 3.6 mg/L (≈ 11.6 µM)
EC50 [9]: 0.5 mg/L (≈ 1.61 µM)
EC50 [10]: 1.4 mg/L (≈ 4.51 µM)

OCCCOCC(Cn1cncn1)c1ccc(Cl)cc1Cl (racemic)
EC50 [2]: 75 mg/L (≈ 227 µM)
MIC [3]: > 200 mg/L
EC50 [4]: 1 mg/L (≈ 3.03 µM)
EC50 [5]: 1.7 mg/L (≈ 5.15 µM)
EC50 [6]: 1.3 mg/L (≈ 3.94 µM)
EC50 [7]: 70 mg/L (≈ 212 µM)
MIC [8]: > 100 mg/L
EC50 [9]: 2.5 mg/L (≈ 7.57 µM)
EC50 [10]: 8 mg/L (≈ 24.2 µM)

Clc1ccc(C(COCc2ccccc2)Cn2cncn2)c(Cl)c1 (racemic)
EC50 [2]: 5 mg/L (≈ 13.8 µM)
MIC [3]: 30 mg/L (≈ 82.8 µM)
EC50 [4]: 0.14 mg/L (≈ 0.386 µM)
EC50 [5]: 0.2 mg/L (≈ 0.552 µM)
MIC [14]: 35 mg/L (≈ 96.6 µM)
EC50 [6]: 0.18 mg/L (≈ 0.497 µM)
EC50 [7]: 1.6 mg/L (≈ 4.42 µM)
MIC [8]: 50 mg/L (≈ 138 µM)
EC50 [9]: 0.35 mg/L (≈ 0.966 µM)
EC50 [10]: 0.7 mg/L (≈ 1.93 µM)

O=[N+]([O-])c1ccc(COCC(Cn2cncn2)c2ccc(Cl)cc2Cl)cc1 (racemic)
EC50 [2]: > 200 mg/L
MIC [3]: 43 mg/L (≈ 106 µM)
EC50 [4]: 0.08 mg/L (≈ 0.196 µM)
EC50 [5]: 0.09 mg/L (≈ 0.221 µM)
EC50 [6]: 0.15 mg/L (≈ 0.368 µM)
EC50 [7]: 2.8 mg/L (≈ 6.88 µM)
MIC [8]: 10 mg/L (≈ 24.6 µM)
EC50 [9]: 0.18 mg/L (≈ 0.442 µM)
EC50 [10]: 0.75 mg/L (≈ 1.84 µM)

COc1ccc(COCC(Cn2cncn2)c2ccc(Cl)cc2Cl)cc1 (racemic)
EC50 [2]: 10 mg/L (≈ 25.5 µM)
MIC [3]: 30 mg/L (≈ 76.5 µM)
EC50 [4]: 0.07 mg/L (≈ 0.178 µM)
EC50 [5]: 0.1 mg/L (≈ 0.255 µM)
MIC [14]: 12 mg/L (≈ 30.6 µM)
EC50 [6]: 0.15 mg/L (≈ 0.382 µM)
EC50 [7]: 1 mg/L (≈ 2.55 µM)
MIC [8]: 35 mg/L (≈ 89.2 µM)
EC50 [9]: 0.35 mg/L (≈ 0.892 µM)
EC50 [10]: 0.45 mg/L (≈ 1.15 µM)

CC(C)(C)c1ccc(COCC(Cn2cncn2)c2ccc(Cl)cc2Cl)cc1 (racemic)
MIC [1]: 10 mg/L (≈ 23.9 µM)
EC50 [2]: 6.5 mg/L (≈ 15.5 µM)
MIC [3]: 25 mg/L (≈ 59.8 µM)
EC50 [4]: 0.1 mg/L (≈ 0.239 µM)
EC50 [5]: 0.28 mg/L (≈ 0.669 µM)
EC50 [6]: 0.4 mg/L (≈ 0.956 µM)
EC50 [7]: 3.8 mg/L (≈ 9.08 µM)
MIC [8]: 10 mg/L (≈ 23.9 µM)
EC50 [9]: 1.2 mg/L (≈ 2.87 µM)
EC50 [10]: 0.8 mg/L (≈ 1.91 µM)

Clc1ccc(COCC(Cn2cncn2)c2ccc(Cl)cc2Cl)c(Cl)c1 (racemic)
EC50 [2]: 12 mg/L (≈ 27.8 µM)
MIC [3]: 30 mg/L (≈ 69.6 µM)
EC50 [4]: 0.09 mg/L (≈ 0.209 µM)
EC50 [5]: 0.18 mg/L (≈ 0.417 µM)
EC50 [6]: 0.28 mg/L (≈ 0.649 µM)
EC50 [7]: 1 mg/L (≈ 2.32 µM)
MIC [8]: 10 mg/L (≈ 23.2 µM)
EC50 [9]: 0.65 mg/L (≈ 1.51 µM)
EC50 [10]: 0.35 mg/L (≈ 0.812 µM)
